Screening data as filed in PubChem BioAssay.
Compounds with a hit are over-represented: about 1.7% of the library has one in this group of screens.
IDE cell inh = inhibits human insulin-degrading enzyme in HEK cells. P14735. FAbetaB cleavage, fluorescence polarization. inhibition, % at 5.59 µM. actives 0.41% (n = 320,000). AID 434962;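 active = percent inhibition above the average of all tested compounds plus 3 SD, set per screening campaign, cut at about 16% in these data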;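 also: IDE supplied by intact live HEK cells; FP after avidin binding of uncleaved biotin substrate so inhibition keeps polarization high; 0% = DMSO wells and 100% = 60 µM reference IDE inhibitor Ii1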
TPT1 inhibitor = inhibitors of Candida albicans tRNA 2'-phosphotransferase TPT1; recombinant caTPT1, FP RNA substrate dephosphorylation; inhibition, % at 5 µM; actives 0.81% (n = 300,000); AID 1962;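 active = inhibition above the mean of all tested compounds plus 3 SD, set per screening campaign, cut at about 24% in these data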;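 also: plate controls were DMSO alone for no effect and ferristatin control at 100 nM for full effect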
TbMetRS inhib = blocks T. brucei methionyl-tRNA synthetase activity. purified T. brucei MetRS, ATP depletion, Kinase-Glo luminescence. inhibition, % at 11.9 µM. actives 0.4% (n = 360,000);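 active = inhibition above a per-plate cutoff of the control wells' mean inhibition plus 3 SD, cut at about 5.5% in these data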;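 also: 0% = DMSO wells median and 100% = median of wells with control inhibitor compound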
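System: purified T. brucei MetRS enzyme / Detection: Kinase-Glo luciferase luminescence reporting remaining unconsumed ATP / Medium: HEPES buffer with MgCl2, KCl, DTT, spermine, BSA, pyrophosphatase / Replication: singlicate, one well per compound / Evaluation: percent inhibition relative to median high and low control wells / Schedule: 2 h aminoacylation at 25 °C after 15 min preincubation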
IDE cell activ = activators of human insulin-degrading enzyme in cells; actives 0.073% (n = 340,000); activation, % at 5.96 µM; HEK cells, FAbeta-B cleavage, fluorescence polarization; 0% vehicle, 100% cell-free pure enzyme wells;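 active = activation above the mean of all tested compounds plus 3 SD, set per screening campaign, cut at about 17% in these data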
HNF4A DNA FP = change in binding of human HNF4 alpha to DNA; AID 1224865; HNF4a-FITC DNA binding, fluorescence polarization, 1 h; activity change, % at 10 µM; P41235; actives 0.3% (n = 360,000); in the data active = activity change above about 30%, passing the limit was not always enough
Target sequence (P41235 whole entry, looked up): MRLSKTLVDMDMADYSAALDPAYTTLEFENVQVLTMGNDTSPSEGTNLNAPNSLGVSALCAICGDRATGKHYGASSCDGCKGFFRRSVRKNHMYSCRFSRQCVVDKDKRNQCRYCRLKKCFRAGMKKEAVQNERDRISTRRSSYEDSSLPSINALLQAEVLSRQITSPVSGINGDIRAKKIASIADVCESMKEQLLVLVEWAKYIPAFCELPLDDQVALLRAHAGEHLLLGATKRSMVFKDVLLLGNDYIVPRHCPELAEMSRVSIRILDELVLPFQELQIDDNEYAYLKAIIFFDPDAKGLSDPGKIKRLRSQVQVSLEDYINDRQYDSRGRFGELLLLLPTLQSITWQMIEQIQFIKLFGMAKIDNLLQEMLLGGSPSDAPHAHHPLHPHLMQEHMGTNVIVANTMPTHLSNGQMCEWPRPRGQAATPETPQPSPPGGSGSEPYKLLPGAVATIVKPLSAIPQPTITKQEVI
CSN deneddyl inh = CSN deneddylation inhibition; Purified CSN, SCF-Nedd8-OG deneddylation, fluorescence polarization; inhibition, % at 12.5 µM; actives 0.38% (n = 360,000);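 active = pattern-corrected inhibition above about 35%, with an unprinted fluorescence ratio check between 0.5 and 1.5, limit read from the data, passing the limit was not always enough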;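 also: 0% = enzyme with substrate and 100% = substrate without enzyme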
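test system = HEK293T-derived human Csn5 enzyme | amount = 0.24 nM Csn5 enzyme, final concentration | medium = Tris/NaCl/DTT buffer, pH 7.5 | schedule = 90 min reaction at room temperature | signal = FP | evaluation = inhibition of Csn5 cleavage, % | compound dosing = single dose of 12.5 µM compound with 0.25% DMSO | probe or stimulus = 10 nM SCFSkp2-Nedd8OG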
TPT1 inh confirm = TPT1 (C. albicans) inhibition, confirmation. shares compounds with TPT1 inhibitor. inhibition, % at 5 µM. actives 74% (n = 2,400). recombinant caTPT1, fluorescence polarization, RNase T1 coupled;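 active = inhibition above the primary screen limit, the mean inhibition of all tested compounds plus 3 SD, cut at about 25% in these data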
RNase T1 inh = RNase T1 inhibition in TPT1 counter-screen | shares compounds with TPT1 inhibitor | RNase T1 cleavage, fluorescence polarization, 1536-well | inhibition, % at 5 µM | actives 83% (n = 2,400) | AID 2153;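 active = inhibition above the solvent-only control well mean plus 3 SD, limit set per screening run, cut at about 23% in these data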;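 also: plate controls were DMSO wells with enzyme for no effect and wells without RNase T1 for full effect; inhibitors block cleavage so intact labeled substrate keeps polarization high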
Target sequence (P00651 whole entry, looked up): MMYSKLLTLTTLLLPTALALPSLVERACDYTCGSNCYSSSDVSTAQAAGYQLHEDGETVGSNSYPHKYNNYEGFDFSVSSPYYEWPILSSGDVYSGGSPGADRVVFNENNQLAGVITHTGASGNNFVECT
* hit, by the source's call; · = no result given.

SMILES	IDE cell inh	TPT1 inhibitor	TbMetRS inhib	IDE cell activ	HNF4A DNA FP	CSN deneddyl inh	TPT1 inh confirm	RNase T1 inh
O=C(O)C(=O)/C(=C\c1ccsc1)c1ccc2ccccc2n1	2.7	-0.1	-0.2	5.6	3.4	-2.4	·	·
O=c1c(O)c(-c2cccs2)oc2ccccc12	-18.0	24.6*	-0.2	-85.0	-6.9	-1.2	24.8*	36.3*
CCc1nc2c(OCC3CCCCC3)cccn2c1N(C)C(=O)c1ccc(C)cc1	·	·	-0.1	·	-0.4	-2.1	·	·
Cc1sc(-n2c(C)cc(/C=C3\SC(=S)NC3=O)c2C)c(C#N)c1C	2.7	44.9*	-0.2	1.5	66.9*	34.8	60.3*	74.8*
Brc1cc2ccccc2[n+](Cc2ccccc2)c1	-0.4	-2.5	0.1	3.0	-1.5	0.9	·	·
C/C(Cl)=C/CSc1nc2c(c(=O)[nH]c(=O)n2C)n1C(C)C	4.7	24.8*	-0.8	-2.5	-0.5	0.7	8.8	11.2
COC(=O)c1c(SCC(=O)NC2CCCCC2)[nH]c2ccccc2c1=O	-1.8	25.2*	1.0	2.0	16.1	20.6	18.7	29.9*
Cc1cc(NC(=O)Cn2nc(C)c([N+](=O)[O-])c2C)no1	-0.5	-4.2	0.1	-1.2	0.6	-2.7	·	·
CCN(CC)c1ccc(/C=N/NC(=O)Nc2ccccc2)cc1	-1.1	-0.4	0.0	-7.6	2.5	-7.5	·	·
CC(O)CNc1ccc([N+](=O)[O-])cc1S(=O)(=O)N1CCOCC1 (stereo not given)	2.8	-1.0	-0.3	-7.2	-2.7	-10.4	·	·
O=C(Nc1ccc2oc(-c3ccncc3)nc2c1)c1c(F)c(F)c(F)c(F)c1F	-2.7	1.3	0.1	3.1	4.3	-1.6	·	·
Cc1cc(O)c(C(=O)/C=C/c2ccc(Cl)cc2)c(=O)o1	3.9	35.7*	-0.3	-2.1	6.9	19.4	9.6	13.0
CC/C(C)=N\N=C\c1c(O)n(CC)c2cc(C3=NNC(=O)CC3)ccc12	-0.1	51.5*	-1.6	2.7	11.3	12.5	35.4*	47.0*
N#CC1=C(N)SC(N)=C(C#N)C1c1c(Cl)cccc1Cl	0.7	47.4*	-0.2	-5.5	77.0	78.3	21.9	27.9*
CCN1CC2=C(OC(N)=C(C#N)C2c2cccs2)/C(=C/c2cccs2)C1 (stereo not given)	10.8	34.0*	-0.8	-0.4	9.9	18.2	24.9*	36.0*
COCCCn1c(N)c(-c2nc3ccccc3n2C)c2nc3ccccc3nc21	8.6	46.0*	0.2	-2.0	17.6	12.1	46.3*	58.8*
C=CCN1C(=O)S/C(=C\c2ccc(N3CCOCC3)cc2C)C1=O	1.5	66.3*	-1.7	1.7	22.4	10.5	54.3*	65.9*
Cc1c(/C=N/Nc2nc3ccccc3[nH]2)c2ccccc2n1C	5.5	1.7	4.9	1.5	2.1	-2.9	·	·
O=C(NC1CCSC1=O)C1CCCCC1 (stereo not given)	1.4	-1.5	-1.0	3.3	0.2	-4.3	·	·
CCOC(=O)C1=C(CSc2nc(C)cc(C)c2C#N)OC(N)=C(C#N)C1c1ccccc1 (stereo not given)	7.4	2.1	-1.2	1.7	1.5	5.3	·	·
Cc1cn(CCOc2ccc(Cl)cc2)c(=O)[nH]c1=O	-4.2	-1.9	-1.5	1.6	-0.7	-2.9	·	·
O=C(OCc1c(F)cccc1Cl)c1cc([N+](=O)[O-])ccc1N1CCOCC1	1.3	-0.6	-0.2	4.4	4.2	4.8	·	·
COc1cccc(NC(=O)C/C(C)=N/NC(=O)c2ccccc2Cl)c1	-3.1	-3.7	-0.4	5.8	5.3	-2.4	·	·
Cc1ccc(Cn2ccc(NC(=O)c3cc(-c4ccccc4)on3)n2)cc1	4.8	0.6	-0.7	-3.6	-2.6	3.9	·	·
COc1ccc(OC)c(NC(=O)c2cccnc2Sc2ccccc2)c1	-3.3	2.8	-0.5	2.9	2.3	2.8	·	·
SMILES	IDE cell inh	TPT1 inhibitor	TbMetRS inhib	IDE cell activ	HNF4A DNA FP	CSN deneddyl inh	TPT1 inh confirm	RNase T1 inh
CCCCc1ccc(CC2S/C(=C(\C#N)C(=O)N3CCOCC3)N(c3ccccc3)C2=O)cc1 (stereo not given)	4.9	34.6*	-0.8	-2.4	0.0	1.5	61.9*	73.7*
Cc1cc(C(=O)Nc2cccc(O)c2)c(C)o1	2.4	-1.9	0.4	-3.6	59.8*	-1.5	·	·
CN1/C(=C\C(=O)COc2ccc3c(c2)OCO3)C(C)(C)c2ccccc21	4.6	32.2*	0.0	-4.1	15.8	11.5	33.9*	43.5*
O=C(CO)c1c[nH]c2ccccc12	·	·	0.0	·	2.0	-0.9	·	·
Cc1cccc(OCC(=O)NNC(=O)c2ccc3nc[nH]c3c2)c1	-1.9	·	-0.4	4.5	-0.6	-3.1	·	·
C=CCN=C1S/C(=C\c2ccc(N(C)C)cc2)C(=O)N1CC=C	0.0	43.9*	-0.5	-6.5	36.4*	16.3	49.7*	63.3*
Cc1ccc(NC(=O)CCn2c(=O)[nH]c3ccsc3c2=O)cc1F	1.4	2.2	-0.4	-2.1	-0.1	-0.9	·	·
CCOC(=O)c1sc(NC(=O)c2cc(-c3ccccc3)nc3ccccc23)c(C#N)c1C	1.8	6.3	-0.6	-3.8	3.7	3.9	·	·
O=[N+]([O-])c1ccc(-c2nc(-c3cccs3)c(-c3cccs3)[nH]2)cc1	5.3	63.4*	0.3	1.8	32.1	28.3	60.4*	76.7*
N#C/C(=C\Nc1ccc2cn[nH]c2c1)c1nc(-c2ccccc2)cs1	·	·	-0.7	4.9	13.3	2.7	·	·
Cc1ccc(Oc2cc([N+](=O)[O-])cc3c2C(=O)Nc2ccccc2O3)cc1	-0.6	24.5*	-0.7	5.6	4.4	34.1	35.9*	45.9*
CC1=C(C(=O)c2ccccc2)C(c2ccc(O)cc2)NC(=S)N1 (stereo not given)	9.2	-1.4	0.0	0.9	-3.2	-0.5	·	·
N#Cc1c(-c2ccccc2)nc(SCc2ccc(Cl)cc2)[nH]c1=O	3.4	-1.2	0.9	0.7	0.0	-4.2	·	·
O=S(=O)(NCCc1ccc(Cl)cc1)c1cccc2cccnc12	1.8	1.6	-0.7	4.7	-3.0	0.7	·	·
COc1ccc2c(C)cc(SCC#N)nc2c1	-0.6	40.5*	-1.1	4.9	12.4	12.7	40.5*	49.0*
CCN1C(=O)[C@@H]2[C@@H](c3ccc(-c4ccc(F)cc4)c(OC)c3)N3CCC[C@@]3(C(=O)OC)[C@@H]2C1=O	8.5	·	-0.2	3.4	-4.7	1.8	·	·
Cc1ccc(Cn2ccc(NC(=O)c3cc(-c4ccc5c(c4)OCO5)on3)n2)cc1	·	·	-0.3	5.2	-2.3	112.2*	·	·
